Screening results: PubChem BioAssay, The Scripps Research Institute Molecular Screening Center
Rows were chosen to be rich in hits. Some 4.6% of all compounds tested hit in one or more screens of this group.
TAAR1 agonist: human TAAR1 agonists, primary screen, Fluo-8 calcium fluorescence, CHO RD-HGA16 cells; Trace amine-associated receptor 1 (Homo sapiens), Q96RJ0; AID 624467, 2012; 360,000 compounds, 0.99% hits; vehicle wells 0%, saturating PEA agonist 100%; activation, % at 3 µM;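 active means activation above the mean activation of all test compounds in the run plus 3 SD, cut at about 38% in these data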
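Signal – calcium-sensitive Fluo-8 signal, excitation 470-495, emission 515-575 nm · System – RD-HGA16 (CHO) cells co-expressing Gα16 and hTAAR1 · Incubation – 17-24 h seeding, 75 min 37 °C dye, 30 min RT · Compound dosing – 3 µM single concentration · Repeats – no replicates (n 1)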
GPR7 antag: GPR7 receptor antagonists, primary screen, cell-based, fluorescence, single concentration | GPR7-expressing cells, fluorescence antagonist assay | inhibition, % at 4.4 µM | 290,000 compounds, 1.1% hits; in the data active means inhibition above about 16%, passing the limit was not always enough;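 further: cells stimulated with the agonist NPW; 0% = agonist with vehicle and 100% = vehicle without agonist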
Target sequence (P48145 whole entry, looked up): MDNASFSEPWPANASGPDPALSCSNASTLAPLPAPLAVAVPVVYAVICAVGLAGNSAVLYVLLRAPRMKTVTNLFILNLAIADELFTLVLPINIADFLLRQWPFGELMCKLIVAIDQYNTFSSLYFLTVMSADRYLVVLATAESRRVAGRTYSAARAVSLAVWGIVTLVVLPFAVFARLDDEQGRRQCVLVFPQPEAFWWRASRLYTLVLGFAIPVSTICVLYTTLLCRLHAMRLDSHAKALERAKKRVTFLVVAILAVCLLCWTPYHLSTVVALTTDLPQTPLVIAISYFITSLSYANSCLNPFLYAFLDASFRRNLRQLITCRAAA
TAAR1 antag: human TAAR1 antagonists, primary screen, Fluo-8 calcium fluorescence, CHO RD-HGA16 cells. inhibition, % at 3 µM. 360,000 compounds, 1.5% hits. antagonist. Trace amine-associated receptor 1 (Homo sapiens), Q96RJ0;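 active means inhibition above a per-plate cutoff, the mean inhibition of test compounds on that plate plus 3 SD, cut at about 49% in these data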;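 further: 0% = DMSO plus EC80 beta-PEA response and 100% = DMSO alone without agonist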
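System: RD-HGA16 CHO cells with stable hTAAR1 and Gα16 | Probe or stimulus: EC80 β-phenethylamine stimulus | Dosing: 3 µM, single point | Times: Dye loading 75 min at 37 °C, then 30 min room temperature | Measured by: Fluo-8 calcium-sensitive fluorescence | Read-out basis: % inhibition of agonist calcium response | Replicates: n of 1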
OX1R antag-1: OX1R (HCRTR1) antagonists, primary screen, fluorescence, CHO/OX1R cells, Fluo-8 calcium, orexin A. 330,000 compounds, 0.43% hits. Fluo-8 calcium fluorescence. inhibition, % at 5 µM. AID 434989, 2010;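 active means inhibition above its plate's threshold, mean inhibition of all tested compounds on the plate plus 3 SD, cut at about 37% in these data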;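 further: 0% = orexin A challenge wells and 100% = SB-334867-A antagonist wells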
CHO parental Ca: ATP-evoked calcium signal inhibitors, parental CHO, primary screen, counter-screen for OX1R antagonist project, cell-based, fluorescence, Fluo-8 calcium dye; parental CHO-K1, ATP-induced calcium, Fluo-8 fluorescence; inhibition, % at 5.6 µM; 330,000 compounds, 0.63% hits; AID 463079, 2010;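 active means inhibition above that plate's mean sample inhibition plus 3 SD, cut at about 26% in these data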;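 further: 0% = ATP-challenged DMSO wells and 100% = DMSO wells without ATP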
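Assay system – parental CHO cells · Reagent – ATP stimulus · Detection – intracellular calcium via Fluo-8 no-wash fluorescent dye · Evaluation – percent inhibition of ATP-evoked calcium rise, normalized to controls · Controls – ATP wells versus no-ATP DMSO wells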
OX1R antag-2: antagonists of human orexin 1 receptor (OX1R). Orexin/Hypocretin receptor type 1 (Homo sapiens), O43613. OX1R-expressing cells, FRET antagonist read-out. inhibition, % at 6.6 µM. 330,000 compounds, 1.8% hits; in the data active means inhibition mostly above about 38%, no sharp cut-off; inactive means mostly below about 40%;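 further: 0% = agonist challenge alone and 100% = reference antagonist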
Numbers without * were called inactive; / = not tested or not shown.

SMILES | TAAR1 agonist | GPR7 antag | TAAR1 antag | OX1R antag-1 | CHO parental Ca | OX1R antag-2
Cc1nc2c(OCc3ccc(C#N)cc3)cccn2c1N(C)Cc1cccs1 | 8.0 | / | 31.7 | / | / | /
O=C(CN1CCC(NC(=O)c2ccco2)CC1)Nc1ccccc1C(F)(F)F | -2.0 | -16.6 | 3.6 | -11.6 | -18.5 | 12.0
C=CCNc1nc2c(c(=O)n(C)c(=O)n2C)n1Cc1ccc(F)cc1 | 2.7 | -6.3 | 14.8 | -30.8 | 40.1* | 29.4
Cc1ccc(C(=O)c2c3ccc([N+](=O)[O-])cc3[n+]([O-])n2CCC(N)=O)cc1 | 1.3 | 2.4 | -15.1 | -6.4 | -6.8 | 62.3*
O=c1c2ccccc2nc(-c2ccco2)n1Cc1ccccc1 | 16.4 | -5.0 | 25.3 | -17.5 | -17.8 | 6.5
O=C(NNC(=O)c1ccccc1[N+](=O)[O-])c1cnccn1 | 5.4 | -10.4 | -4.5 | -4.7 | -5.7 | 8.1
Cc1ccc(/C=N/NC(=O)c2nnn(-c3nonc3N)c2-c2ccccc2)o1 | 42.9* | -1.4 | -8.4 | 9.4 | -12.1 | 10.4
CCCCOc1ccccc1C1CC(=O)NC2=C1C(=O)CCC2 (configuration not stated) | 23.8 | 20.2* | 14.5 | -1.0 | -31.8 | 8.4
Cc1nc(C)c(-c2ccn(S(=O)(=O)c3ccc(Cl)cc3)n2)o1 | 1.4 | 19.4* | -5.5 | -22.6 | -8.2 | 3.2
O=C(NNC(=S)Nc1ccccc1)c1cc(-c2cccnc2)nc2ccccc12 | 7.4 | -15.8 | 21.3 | -34.4 | -23.6 | 24.5
Cc1cccc(OCCSc2nc3ncnc(N)c3[nH]2)c1 | 1.7 | 16.3* | 10.1 | -9.8 | -11.8 | 19.8
NS(=O)(=O)c1ccc(N/N=C/c2ccc(O)cc2O)c([N+](=O)[O-])c1 | 3.2 | 1.1 | 9.9 | 4.0 | 0.9 | 20.3
Cc1[nH]c2ccccc2c1C(=O)CN1C(=O)NC2(CC(C)CC(C)(C)C2)C1=O (configuration not stated) | 17.0 | 18.6* | 53.4* | -2.5 | -7.1 | 19.5
NC(=O)NC(=O)COC(=O)[C@H](Cc1ccccc1)NC(=O)c1cccs1 | 5.1 | -9.8 | -25.6 | -3.8 | 1.3 | 7.9
C[C@@H](C(=O)Nc1ccc2ccccc2c1)[C@H]1C[C@]1(C)[C@H](NC(=O)OCc1ccccc1)c1ccccc1 | 1.9 | -0.1 | 7.7 | -52.7 | -18.8 | 12.6
CCNC(=S)N1CCN(c2nc(-c3ccc(F)cc3)cs2)CC1 | 3.4 | -9.2 | 43.9 | 47.9* | 64.7* | 20.5
Cc1cccc(C2(c3cccc(C)c3)CC2C(=O)Nc2ccc([N+](=O)[O-])cc2O)c1 (configuration not stated) | 2.9 | 16.2 | 58.0* | 5.5 | -6.0 | 39.6
CSc1ccc(C(=O)NCC(=O)O)cc1[N+](=O)[O-] | 1.2 | -17.2 | -6.2 | -18.1 | -9.4 | 52.7*
NC(CCC(=O)NC(CS)C(=O)NCC(=O)O)C(=O)O (configuration not stated) | 0.7 | / | -4.2 | / | / | /
COC(=O)[C@@]12C[C@@H](CC(=O)N3CCSCC3)C(=O)N(Cc3ccc4c(c3)OCO4)C1=CCC(C)(C)C2 | -1.0 | / | -14.2 | / | / | /
Brc1ccc2[nH]c3c(N4CCc5ccccc5C4)ncnc3c2c1 | / | 3.0 | / | 43.8* | 47.1* | 13.3
COc1cc(/C=C2\SC(=S)N(Nc3ccccc3)C2=O)ccc1O | 54.4* | 13.4 | 56.6* | 40.0 | 42.4* | 21.2
O=S(=O)(NCc1ccccc1)c1cccc2nsnc12 | 0.1 | -0.3 | 2.9 | -13.9 | -26.4 | 42.0
COc1ccc(S(=O)(=O)N2CCc3ccccc3C2)cc1 | -1.3 | -0.1 | 22.5 | -31.0 | -14.7 | 16.9
CN(C)S(=O)(=O)c1ccc(NC(=O)/C=C/c2ccccc2Cl)cc1 | 13.0 | -10.2 | 3.7 | -18.4 | -11.7 | 19.7
